Reference: ChEMBL document CHEMBL1131154, “Quantitative structure-activity relationships of 2, 4-diamino-5-(2-X-benzyl)pyrimidines versus bacterial and avian dihydrofolate reductase” (J Med Chem, 1998)

Assays:
[1] = Selectivity measured as log[1/Ki(Lactobacillus casei DHFR)]-log[1/Ki(chicken liver DHFR)]
Method in brief: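 Selectivity index calculated as log(1/Ki) for L. casei DHFR minus log(1/Ki) for chicken liver DHFR. Both Ki values came from stopped-flow 340 nm NADPH-oxidation assays, with jackknife estimation.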

Dihydrofolate reductase [2] = target: Dihydrofolate reductase (Lactobacillus casei, UniProt P00381); assay: Inhibition of Dihydrofolate reductase from Lactobacillus casei; parameters: species or system Lacticaseibacillus casei
Dihydrofolate reductase (Lactobacillus casei, UniProt P00381), sequence (P00381 whole entry): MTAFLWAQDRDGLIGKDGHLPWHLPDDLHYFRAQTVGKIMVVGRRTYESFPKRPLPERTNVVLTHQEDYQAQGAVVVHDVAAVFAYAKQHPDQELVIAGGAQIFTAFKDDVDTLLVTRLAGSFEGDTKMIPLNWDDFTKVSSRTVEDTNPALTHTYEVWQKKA
Method in brief: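 L. casei DHFR, from lyophilized powder, dissolved to about 0.5 unit/mL in 0.05 M Tris pH 7.20 with 50 mM mercaptoethanol and stored at −20 °C. Dihydrofolate and NADPH solutions kept at 0 °C. Inhibitors in DMSO, final ≤0.5%. Stopped-flow spectrophotometry at 340 nm followed NADPH oxidation and dihydrofolate reduction. Ki with 95% confidence limits by jackknife.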

Dihydrofolate reductase [3] = target: T1, Dihydrofolate reductase (Gallus gallus, UniProt P00378); assay: Inhibition of chicken liver Dihydrofolate reductase (dihydrofolate reductase)
T1 sequence (P00378 whole entry): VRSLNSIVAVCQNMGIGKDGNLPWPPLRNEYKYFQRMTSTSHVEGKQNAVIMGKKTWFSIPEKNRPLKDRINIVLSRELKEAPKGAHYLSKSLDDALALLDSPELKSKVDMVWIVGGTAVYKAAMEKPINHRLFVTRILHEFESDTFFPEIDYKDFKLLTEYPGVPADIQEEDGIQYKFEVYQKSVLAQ
Method in brief: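 Chicken liver DHFR vial (0.19 unit/mL) dissolved in 24 mL of 200 μM NADPH. Inhibitors in DMSO, final ≤0.5%. Activity with and without inhibitor read at 340 nm by stopped-flow spectrophotometry as NADPH is oxidized and dihydrofolate reduced.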

| SMILES | Selectivity index [1] | Ki (Dihydrofolate reductase [2]) | Ki (Dihydrofolate reductase [3]) |
| --- | --- | --- | --- |
| Nc1ncc(Cc2ccccc2O)c(N)n1 | -0.09 | 110 µM | 89.1 µM |
| CCCCOc1ccccc1Cc1cnc(N)nc1N | -0.61 | 35.5 µM | – |
| C=CCOc1ccccc1Cc1cnc(N)nc1N | 0.2 | 13.5 µM | 21.4 µM |
| CCOc1ccccc1Cc1cnc(N)nc1N | 0.09 | 20 µM | – |
| CCCCCCOc1ccccc1Cc1cnc(N)nc1N | -1.1 | 100 µM | 7.94 µM |
| COc1cccc(Cc2cnc(N)nc2N)c1 | 1.48 | – | – |
| Nc1ncc(Cc2ccccc2)c(N)n1 | 0.49 | – | – |
| NC(=O)COc1ccccc1Cc1cnc(N)nc1N | -0.37 | 79.4 µM | 33.9 µM |
| COCc1ccccc1Cc1cnc(N)nc1N | 0.15 | 28.2 µM | 39.8 µM |
| CS(=O)(=O)Oc1ccccc1Cc1cnc(N)nc1N | -0.57 | 85.1 µM | 22.9 µM |
| Nc1ncc(Cc2ccccc2OCc2ccccc2)c(N)n1 | -0.3 | 18.2 µM | 9.12 µM |

Other lines, results leading:

| Selectivity index [1] | Ki (Dihydrofolate reductase [2]) | Ki (Dihydrofolate reductase [3]) | SMILES |
| --- | --- | --- | --- |
| 0.09 | 10 µM | 12.3 µM | Nc1ncc(Cc2ccccc2Br)c(N)n1 |
| 0.26 | 9.55 µM | 17.4 µM | Nc1ncc(Cc2ccccc2Cl)c(N)n1 |
| 0.66 | 9.55 µM | 43.7 µM | Nc1ncc(Cc2ccccc2F)c(N)n1 |
| 0.49 | 9.55 µM | – | Cc1ccccc1Cc1cnc(N)nc1N |
| -0.12 | 11.5 µM | 8.71 µM | Nc1ncc(Cc2ccccc2I)c(N)n1 |
| 0.46 | 10 µM | 28.8 µM | COc1ccccc1Cc1cnc(N)nc1N |
